Results published in ChEMBL document CHEMBL5724801, “EUbOPEN Chemogenomics Library - Multiplex” (2024).
Values joined by “and” are separate entries in the source; they are usually repeats but may differ in a detail not shown here. Equal values may be shown once.

Test system: HEK-293T
Experiment: Multiplex assay against HEK293T
Type: toxicity, cell-based
Settings: human
Procedure, shortened: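 Cells stained live at seeding with Hoechst33342, BioTracker Green Microtubule Cytoskeleton Dye, MitoTracker Red and Annexin V Alexa Fluor 680 were imaged on a CQ1 microscope at 37°C and 5% CO2 after compound addition. Their classification by CellPathfinder machine-learning gating ran from Hoechst high-intensity objects versus normal cells, to healthy, pyknosed or fragmented nuclei among normal cells, to mitotic or apoptotic among pyknosed cells. Tubulin, mitochondrial-mass and membrane-permeability phenotypes are per cents of healthy-nucleus cells.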

[1] = 12 h, 1 µM, compound concentration 1 uM
[2] = 12 h, 10 µM, compound concentration 10 uM
[3] = 24 h, 1 µM, compound concentration 1 uM
[4] = 24 h, 10 µM, compound concentration 10 uM
[5] = 48 h, 1 µM, compound concentration 1 uM
[6] = 48 h, 10 µM, compound concentration 10 uM

CN1C[C@H](C(=O)N[C@]2(C)O[C@@]3(O)[C@@H]4CCCN4C(=O)[C@H](Cc4ccccc4)N3C2=O)C[C@@H]2c3cccc4[nH]cc(c34)C[C@H]21.CS(=O)(=O)O [DIHYDROERGOTAMINE MESYLATE]
Population Apoptotic (%) [1]: 38% and 46%
Population Fragmented Nuclei (%) [1]: 6% and 3%
Population Healthy Nuclei (%) [1]: 84% and 81%
Population Hoechst High Intensity Objects (%) [1]: 5%
Population Membrane Permeable-Phenotype (%) [1]: 0%
Population Mitochondria Different-Phenotype (%) [1]: 41% and 65%
Population Mitotic Cells (%) [1]: 61% and 53%
Population Normal (%) [1]: 94%
Population Pyknosed Nuclei (%) [1]: 8% and 14%
Population Tubulin-Different-Phenotype (%) [1]: 26% and 17%
Total Cell Count [1]: 418 and 285
Population Apoptotic (%) [2]: 31% and 53%
Population Fragmented Nuclei (%) [2]: 7% and 5%
Population Healthy Nuclei (%) [2]: 76% and 80%
Population Hoechst High Intensity Objects (%) [2]: 9% and 11%
Population Membrane Permeable-Phenotype (%) [2]: 0%
Population Mitochondria Different-Phenotype (%) [2]: 48% and 61%
Population Mitotic Cells (%) [2]: 68% and 46%
Population Normal (%) [2]: 90% and 88%
Population Pyknosed Nuclei (%) [2]: 15% and 13%
Population Tubulin-Different-Phenotype (%) [2]: 29% and 23%
Total Cell Count [2]: 403 and 435
Population Apoptotic (%) [3]: 28% and 51%
Population Fragmented Nuclei (%) [3]: 9% and 7%
Population Healthy Nuclei (%) [3]: 80% and 84%
Population Hoechst High Intensity Objects (%) [3]: 4% and 3%
Population Membrane Permeable-Phenotype (%) [3]: 0%
Population Mitochondria Different-Phenotype (%) [3]: 28% and 41%
Population Mitotic Cells (%) [3]: 71% and 48%
Population Normal (%) [3]: 95% and 96%
Population Pyknosed Nuclei (%) [3]: 9% and 8%
Population Tubulin-Different-Phenotype (%) [3]: 20% and 12%
Total Cell Count [3]: 621 and 341
Population Apoptotic (%) [4]: 27% and 32%
Population Fragmented Nuclei (%) [4]: 10% and 9%
Population Healthy Nuclei (%) [4]: 76% and 84%
Population Hoechst High Intensity Objects (%) [4]: 5% and 6%
Population Membrane Permeable-Phenotype (%) [4]: 0%
Population Mitochondria Different-Phenotype (%) [4]: 33% and 39%
Population Mitotic Cells (%) [4]: 72% and 67%
Population Normal (%) [4]: 94% and 93%
Population Pyknosed Nuclei (%) [4]: 13% and 6%
Population Tubulin-Different-Phenotype (%) [4]: 26% and 16%
Total Cell Count [4]: 480 and 567
Population Apoptotic (%) [5]: 29% and 28%
Population Fragmented Nuclei (%) [5]: 14% and 12%
Population Healthy Nuclei (%) [5]: 78% and 82%
Population Hoechst High Intensity Objects (%) [5]: 2%
Population Membrane Permeable-Phenotype (%) [5]: 1% and 0%
Population Mitochondria Different-Phenotype (%) [5]: 17% and 23%
Population Mitotic Cells (%) [5]: 70% and 71%
Population Normal (%) [5]: 97%
Population Pyknosed Nuclei (%) [5]: 6% and 5%
Population Tubulin-Different-Phenotype (%) [5]: 11% and 9%
Total Cell Count [5]: 1011 and 524
Population Apoptotic (%) [6]: 22% and 31%
Population Fragmented Nuclei (%) [6]: 15%
Population Healthy Nuclei (%) [6]: 76% and 77%
Population Hoechst High Intensity Objects (%) [6]: 2% and 1%
Population Membrane Permeable-Phenotype (%) [6]: 0%
Population Mitochondria Different-Phenotype (%) [6]: 20% and 21%
Population Mitotic Cells (%) [6]: 77% and 68%
Population Normal (%) [6]: 97% and 98%
Population Pyknosed Nuclei (%) [6]: 7% and 6%
Population Tubulin-Different-Phenotype (%) [6]: 12% and 11%
Total Cell Count [6]: 778 and 793

CN1CCN(c2nc3cc(C(F)(F)F)ccc3n3cccc23)CC1.O=C(O)/C=C\C(=O)O.O=C(O)/C=C\C(=O)O
Population Apoptotic (%) [1]: 37% and 53%
Population Fragmented Nuclei (%) [1]: 5% and 8%
Population Healthy Nuclei (%) [1]: 80% and 77%
Population Hoechst High Intensity Objects (%) [1]: 10% and 5%
Population Membrane Permeable-Phenotype (%) [1]: 0%
Population Mitochondria Different-Phenotype (%) [1]: 48% and 76%
Population Mitotic Cells (%) [1]: 62% and 46%
Population Normal (%) [1]: 89% and 94%
Population Pyknosed Nuclei (%) [1]: 13% and 14%
Population Tubulin-Different-Phenotype (%) [1]: 33% and 35%
Total Cell Count [1]: 438 and 332
Population Apoptotic (%) [2]: 68% and 64%
Population Fragmented Nuclei (%) [2]: 7% and 5%
Population Healthy Nuclei (%) [2]: 76%
Population Hoechst High Intensity Objects (%) [2]: 14% and 9%
Population Membrane Permeable-Phenotype (%) [2]: 0%
Population Mitochondria Different-Phenotype (%) [2]: 73% and 89%
Population Mitotic Cells (%) [2]: 31% and 35%
Population Normal (%) [2]: 85% and 90%
Population Pyknosed Nuclei (%) [2]: 15% and 18%
Population Tubulin-Different-Phenotype (%) [2]: 64% and 66%
Total Cell Count [2]: 396 and 286
Population Apoptotic (%) [3]: 33% and 54%
Population Fragmented Nuclei (%) [3]: 9% and 6%
Population Healthy Nuclei (%) [3]: 81% and 83%
Population Hoechst High Intensity Objects (%) [3]: 6%
Population Membrane Permeable-Phenotype (%) [3]: 1% and 0%
Population Mitochondria Different-Phenotype (%) [3]: 30% and 50%
Population Mitotic Cells (%) [3]: 66% and 45%
Population Normal (%) [3]: 93%
Population Pyknosed Nuclei (%) [3]: 9% and 10%
Population Tubulin-Different-Phenotype (%) [3]: 24% and 25%
Total Cell Count [3]: 557 and 390
Population Apoptotic (%) [4]: 41% and 63%
Population Fragmented Nuclei (%) [4]: 8% and 10%
Population Healthy Nuclei (%) [4]: 77% and 78%
Population Hoechst High Intensity Objects (%) [4]: 9% and 7%
Population Membrane Permeable-Phenotype (%) [4]: 0%
Population Mitochondria Different-Phenotype (%) [4]: 65% and 79%
Population Mitotic Cells (%) [4]: 58% and 36%
Population Normal (%) [4]: 90% and 92%
Population Pyknosed Nuclei (%) [4]: 13% and 10%
Population Tubulin-Different-Phenotype (%) [4]: 62% and 58%
Total Cell Count [4]: 490 and 378
Population Apoptotic (%) [5]: 20% and 37%
Population Fragmented Nuclei (%) [5]: 13%
Population Healthy Nuclei (%) [5]: 78% and 79%
Population Hoechst High Intensity Objects (%) [5]: 3% and 5%
Population Membrane Permeable-Phenotype (%) [5]: 2% and 0%
Population Mitochondria Different-Phenotype (%) [5]: 17% and 42%
Population Mitotic Cells (%) [5]: 79% and 62%
Population Normal (%) [5]: 96% and 94%
Population Pyknosed Nuclei (%) [5]: 7%
Population Tubulin-Different-Phenotype (%) [5]: 17% and 21%
Total Cell Count [5]: 915 and 535
Population Apoptotic (%) [6]: 50% and 52%
Population Fragmented Nuclei (%) [6]: 15% and 11%
Population Healthy Nuclei (%) [6]: 75% and 77%
Population Hoechst High Intensity Objects (%) [6]: 10% and 12%
Population Membrane Permeable-Phenotype (%) [6]: 2% and 0%
Population Mitochondria Different-Phenotype (%) [6]: 41% and 65%
Population Mitotic Cells (%) [6]: 50% and 47%
Population Normal (%) [6]: 89% and 87%
Population Pyknosed Nuclei (%) [6]: 8% and 10%
Population Tubulin-Different-Phenotype (%) [6]: 44% and 56%
Total Cell Count [6]: 672 and 472
